Measured values reported in ChEMBL document CHEMBL4138227, “Identification of an oxime-containing C-glucosylarene as a potential inhibitor of sodium-dependent glucose co-transporter 2” (Eur J Med Chem, 2018).
Values belong to the molecule of their own block, whether it stands above or below them.

What was measured:
[1] = molecular target: T1, Sodium/glucose cotransporter 2 (Homo sapiens, UniProt P31639); assay: Inhibition of human SGLT2 expressed in CHO cells assessed as reduction in [14C]AMG uptake after 1 hr by microbeta counting method; format: cell-based
T1 sequence (P31639 whole entry): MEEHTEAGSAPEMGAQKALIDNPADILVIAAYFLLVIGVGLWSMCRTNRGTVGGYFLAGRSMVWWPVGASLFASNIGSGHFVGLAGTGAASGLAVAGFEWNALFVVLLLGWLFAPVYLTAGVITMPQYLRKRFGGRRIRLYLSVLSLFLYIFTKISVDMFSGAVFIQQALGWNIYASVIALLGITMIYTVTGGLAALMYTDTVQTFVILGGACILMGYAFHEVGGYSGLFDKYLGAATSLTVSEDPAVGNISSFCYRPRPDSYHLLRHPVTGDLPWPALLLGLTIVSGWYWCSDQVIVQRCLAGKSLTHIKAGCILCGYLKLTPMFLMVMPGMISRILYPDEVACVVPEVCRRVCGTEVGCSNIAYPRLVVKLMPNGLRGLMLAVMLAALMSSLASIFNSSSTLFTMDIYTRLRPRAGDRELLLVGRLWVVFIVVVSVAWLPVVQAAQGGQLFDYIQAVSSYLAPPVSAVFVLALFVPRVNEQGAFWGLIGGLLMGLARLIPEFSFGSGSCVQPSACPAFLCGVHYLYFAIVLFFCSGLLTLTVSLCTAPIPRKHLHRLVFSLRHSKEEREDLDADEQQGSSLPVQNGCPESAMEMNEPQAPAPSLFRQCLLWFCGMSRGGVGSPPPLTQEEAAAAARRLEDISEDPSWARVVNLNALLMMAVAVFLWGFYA
Procedure, shortened: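 CHO cells stably expressing human SGLT2 (or SGLT1); inhibition of sodium-dependent uptake of [14C]α-methyl-D-glucopyranoside measured; EC50 from at least two independent experiments, each in triplicate.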

[2] = Cmax in Sprague-Dawley rat at 1.1 mg/kg, po; format: ADME, organism-based; parameters: dose 1.1 mg/kg, route oral; settings: in vivo
[3] = Oral bioavailability in Sprague-Dawley rat at 1.1 mg/kg; format: ADME, organism-based; settings: in vivo
[4] = Clearance in Sprague-Dawley rat at 1.1 mg/kg, iv; format: ADME, organism-based; settings: in vivo
[5] = Elimination half life in Sprague-Dawley rat at 1.1 mg/kg, po; format: ADME, organism-based; settings: in vivo, read-out: beta t1/2 (converted)
[6] = Volume of distribution at steady state in Sprague-Dawley rat at 1.1 mg/kg, iv; format: ADME, organism-based; settings: in vivo, read-out: Vdss
[7] = Elimination half life in Sprague-Dawley rat at 1.1 mg/kg, iv; format: ADME, organism-based; settings: in vivo, read-out: beta t1/2 (converted)
[8] = Tmax in Sprague-Dawley rat at 1.1 mg/kg, po; format: ADME, organism-based; settings: in vivo
[9] = AUC (0 to infinity) in Sprague-Dawley rat at 1.1 mg/kg, po; format: ADME, organism-based; parameters: dose 1.1 mg/kg, time infinity, route oral; settings: in vivo
Procedure, shortened: (§1)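 Rats got a single intravenous or oral dose, with 3 animals per route. Pharmacokinetic parameters were derived, including T1/2, clearance, Vss, Cmax, Tmax, AUC(0-inf) and oral bioavailability (F).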

[10] = AUC (0 to infinity) in Sprague-Dawley rat at 1.1 mg/kg, iv; format: ADME, organism-based; parameters: dose 1.1 mg/kg, route intravenous, time infinity; settings: in vivo; procedure, shortened: as §1
[11] = Volume of distribution at steady state in Sprague-Dawley rat at 1 mg/kg, iv; format: ADME, organism-based; settings: in vivo, read-out: Vdss
[12] = Elimination half life in Sprague-Dawley rat at 1 mg/kg, po; format: ADME, organism-based; settings: in vivo, read-out: beta t1/2 (converted)
[13] = Cmax in Sprague-Dawley rat at 1 mg/kg, po; format: ADME, organism-based; parameters: dose 1 mg/kg, route oral; settings: in vivo
[14] = Elimination half life in Sprague-Dawley rat at 1 mg/kg, iv; format: ADME, organism-based; settings: in vivo, read-out: beta t1/2 (converted)
[15] = Clearance in Sprague-Dawley rat at 1 mg/kg, iv; format: ADME, organism-based; settings: in vivo
[16] = Tmax in Sprague-Dawley rat at 1 mg/kg, po; format: ADME, organism-based; settings: in vivo
[17] = AUC (0 to infinity) in Sprague-Dawley rat at 1 mg/kg, po; format: ADME, organism-based; parameters: dose 1 mg/kg, time infinity, route oral; settings: in vivo; procedure, shortened: as §1
[18] = Oral bioavailability in Sprague-Dawley rat at 1 mg/kg; format: ADME, organism-based; settings: in vivo
[19] = AUC (0 to infinity) in Sprague-Dawley rat at 1 mg/kg, iv; format: ADME, organism-based; parameters: dose 1 mg/kg, time infinity, route intravenous; settings: in vivo; procedure, shortened: as §1
Rattus norvegicus [20] = assay: In vivo inhibition of SGLT2 in Sprague-Dawley rat assessed as urinary glucose excretion per 200 gram of body weight at 10 mg/kg, po administered as single dose measured after 24 hrs; format: functional
Procedure, shortened: (§2)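 Normal SD rats given a single oral dose (0.1, 1, 10 or 50 mg/kg) or vehicle; urine collected over 24 h and glucose excretion expressed as mg per 200 g body weight; mean ± SEM, n = 4/group (vehicle n = 8).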

hERG (KCNH2) = hERG (KCNH2) (Homo sapiens, UniProt Q12809); assay: Inhibition of human ERG at 10 uM by radioligand assay relative to control
hERG (KCNH2), sequence (Q12809 whole entry): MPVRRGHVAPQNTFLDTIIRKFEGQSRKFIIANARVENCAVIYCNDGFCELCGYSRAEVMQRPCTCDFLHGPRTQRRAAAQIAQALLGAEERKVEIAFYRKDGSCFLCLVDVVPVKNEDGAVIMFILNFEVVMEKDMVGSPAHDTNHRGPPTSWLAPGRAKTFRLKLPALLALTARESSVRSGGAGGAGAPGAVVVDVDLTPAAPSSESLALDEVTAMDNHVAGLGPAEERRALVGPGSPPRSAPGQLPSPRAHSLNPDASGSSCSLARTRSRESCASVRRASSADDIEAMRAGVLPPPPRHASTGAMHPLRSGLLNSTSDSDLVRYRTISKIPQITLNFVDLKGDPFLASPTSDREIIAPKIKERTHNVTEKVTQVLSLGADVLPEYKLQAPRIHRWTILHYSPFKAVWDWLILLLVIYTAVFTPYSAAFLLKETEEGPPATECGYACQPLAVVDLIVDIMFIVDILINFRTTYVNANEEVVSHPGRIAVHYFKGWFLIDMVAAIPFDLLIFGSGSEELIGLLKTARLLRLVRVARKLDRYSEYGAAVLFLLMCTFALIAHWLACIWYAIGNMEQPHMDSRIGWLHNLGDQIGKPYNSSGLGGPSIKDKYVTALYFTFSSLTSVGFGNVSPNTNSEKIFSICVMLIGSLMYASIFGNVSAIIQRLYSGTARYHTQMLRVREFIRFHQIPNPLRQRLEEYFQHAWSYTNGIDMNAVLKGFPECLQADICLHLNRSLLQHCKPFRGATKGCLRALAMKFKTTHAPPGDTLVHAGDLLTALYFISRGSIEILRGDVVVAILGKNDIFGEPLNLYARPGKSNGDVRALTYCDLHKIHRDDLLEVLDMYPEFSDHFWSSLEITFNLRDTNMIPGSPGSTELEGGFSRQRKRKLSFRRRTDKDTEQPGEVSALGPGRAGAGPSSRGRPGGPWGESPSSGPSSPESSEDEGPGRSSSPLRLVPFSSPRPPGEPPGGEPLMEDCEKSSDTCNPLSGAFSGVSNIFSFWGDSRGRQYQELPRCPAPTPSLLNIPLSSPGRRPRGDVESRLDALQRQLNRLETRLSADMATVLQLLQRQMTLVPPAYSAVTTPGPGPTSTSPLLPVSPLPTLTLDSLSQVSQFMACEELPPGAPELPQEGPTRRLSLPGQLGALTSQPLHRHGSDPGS
Procedure, shortened: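 hERG radioligand binding assay run externally by a contract laboratory; test compound at 10 µM, percent inhibition reported.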

Rattus norvegicus [21] = assay: In vivo inhibition of SGLT2 in Sprague-Dawley rat assessed as increase in urinary glucose excretion per 200 gram of body weight at 0.1 to 50 mg/kg, po administered as single dose measured after 24 hrs relative to control; format: functional
Procedure, shortened: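 Normal Sprague-Dawley rats were given a single oral dose of 0.1, 1, 10 or 50 mg/kg. Urine was collected over 24 h and glucose excretion expressed as mg glucose per 200 g body weight, relative to vehicle controls. Groups were n = 4, with vehicle n = 8. Data are mean ± SEM; p < 0.05 vs vehicle.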

Rattus norvegicus [22] = assay: In vivo inhibition of SGLT2 in Sprague-Dawley rat assessed as urinary glucose excretion per 200 gram of body weight at 1 mg/kg, po administered as single dose measured after 24 hrs; format: functional; procedure, shortened: as §2
Rattus norvegicus [23] = assay: In vivo inhibition of SGLT2 in Sprague-Dawley rat assessed as urinary glucose excretion per 200 gram of body weight at 50 mg/kg, po administered as single dose measured after 24 hrs; format: functional; procedure, shortened: as §2
Rattus norvegicus [24] = assay: Antihyperglycemic activity in streptozotocin-induced diabetic Sprague-Dawley rat model assessed as reduction in blood glucose level at 0.1 to 10 mg/kg, po administered as single dose measured after 5 hrs relative to control; format: functional; parameters: scale not given: the % may be the effect or the level left
Procedure, shortened: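 STZ-diabetic SD rats (blood glucose >450 mg/dL), single oral dose 0.1 or 10 mg/kg or vehicle; tail-vein blood sampled at 0 (predose), 0.5, 1, 2, 3, 4 and 5 h for glucose; reduction expressed versus vehicle control; mean ± SEM, n = 6/group.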

Rattus norvegicus [25] = assay: In vivo inhibition of SGLT2 in Sprague-Dawley rat assessed as urinary glucose excretion per 200 gram of body weight at 0.1 mg/kg, po administered as single dose measured after 24 hrs; format: functional; procedure, shortened: as §2

SMILES: CCOc1ccc(Cc2cc([C@@H]3O[C@H](/C=N/Nc4ccc([N+](=O)[O-])cc4)[C@@H](O)[C@H](O)[C@H]3O)ccc2Cl)cc1
EC50 [1]: 370 nM

SMILES: CCC#CCO/N=C/[C@H]1O[C@@H](c2ccc(Cl)c(Cc3ccc(OCC)cc3)c2)[C@H](O)[C@@H](O)[C@@H]1O
EC50 [1]: 396 nM

SMILES: CCOc1ccc(Cc2cc([C@@H]3O[C@H](CNOC)[C@@H](O)[C@H](O)[C@H]3O)ccc2Cl)cc1
Vd [11]: 1.8 L/kg
EC50 [1]: 63 nM
half-life [12]: 3 h
Cmax [13]: 67.2 ng/mL
half-life [14]: 1.9 h
clearance [15]: 16.5 mL/min/kg
Tmax [16]: 1.3 h
AUC(0-inf) [17]: 352 ng·h/mL
bioavailability [18]: 32.8%
AUC(0-inf) [19]: 1070 ng·h/mL

SMILES: CCOc1ccc(Cc2cc([C@@H]3O[C@H](/C=N/OCCC(C)(C)C)[C@@H](O)[C@H](O)[C@H]3O)ccc2Cl)cc1
EC50 [1]: 8540 nM

SMILES: CCOc1ccc(Cc2cc([C@@H]3O[C@H](/C=N/OCC4CC4)[C@@H](O)[C@H](O)[C@H]3O)ccc2Cl)cc1
EC50 [1]: 1950 nM

SMILES: CCOc1ccc(Cc2cc([C@@H]3O[C@H](CNNC(=O)c4ccco4)[C@@H](O)[C@H](O)[C@H]3O)ccc2Cl)cc1
EC50 [1]: 151 nM

Now from value to molecule, other results behind:

EC50 [1]: 95 nM
SMILES: CCOc1ccc(Cc2cc([C@@H]3O[C@H](CNO)[C@@H](O)[C@H](O)[C@H]3O)ccc2Cl)cc1

EC50 [1]: 335 nM
SMILES: CCO/N=C/[C@H]1O[C@@H](c2ccc(Cl)c(Cc3ccc(OCC)cc3)c2)[C@H](O)[C@@H](O)[C@@H]1O

EC50 [1]: 395 nM
SMILES: CCOc1ccc(Cc2cc([C@@H]3O[C@H](/C=N/NC(C)=O)[C@@H](O)[C@H](O)[C@H]3O)ccc2Cl)cc1

Cmax [2]: 34.5 ng/mL
bioavailability [3]: 7.1%
EC50 [1]: 88 nM
clearance [4]: 17.6 mL/min/kg
half-life [5]: 1.2 h
Vd [6]: 0.8 L/kg
half-life [7]: 0.7 h
Tmax [8]: 0.7 h
AUC(0-inf) [9]: 73 ng·h/mL
AUC(0-inf) [10]: 1030 ng·h/mL
SMILES: CCOc1ccc(Cc2cc([C@@H]3O[C@H](/C=N/NCCO)[C@@H](O)[C@H](O)[C@H]3O)ccc2Cl)cc1

EC50 [1]: 208 nM
SMILES: CCOc1ccc(Cc2cc([C@@H]3O[C@H](/C=N/NC(=O)c4ccsc4)[C@@H](O)[C@H](O)[C@H]3O)ccc2Cl)cc1

EC50 [1]: 429 nM
SMILES: CCOc1ccc(Cc2cc([C@@H]3O[C@H](/C=N/NC4=NCCN4)[C@@H](O)[C@H](O)[C@H]3O)ccc2Cl)cc1

EC50 [1]: 173 nM
SMILES: CCOc1ccc(Cc2cc([C@@H]3O[C@H](/C=N/NC(=O)c4ccncc4)[C@@H](O)[C@H](O)[C@H]3O)ccc2Cl)cc1

Cmax [2]: 239 ng/mL
Vd [11]: 1.8 L/kg
bioavailability [3]: 64%
EC50 [1]: 46 nM
half-life [14]: 4.7 h
half-life [5]: 9 h
clearance [15]: 5 mL/min/kg
AUC(0-inf) [19]: 3270 ng·h/mL
Tmax [8]: 1 h
AUC(0-inf) [9]: 2270 ng·h/mL
SMILES: CCOc1ccc(Cc2cc([C@@H]3O[C@H](/C=N/O)[C@@H](O)[C@H](O)[C@H]3O)ccc2Cl)cc1
Activity (Rattus norvegicus [20]): 1935 mg
inhibition at 10 µM (hERG (KCNH2)): 2%
fold change (FC) (Rattus norvegicus [21]): 476 - 4730
Activity (Rattus norvegicus [22]): 2215 mg
Activity (Rattus norvegicus [23]): 2732 mg
Activity (Rattus norvegicus [24]): 44%
Activity (Rattus norvegicus [25]): 275 mg
